# Published values of several laboratories.
# Compare with care: the assays were run in different laboratories.
# STK17B: Serine/threonine-protein kinase 17B (STK17B, Homo sapiens, UniProt O94768)
# ache: Acetylcholinesterase (ache, Electrophorus electricus, UniProt O42275)
# STK32A: Serine/threonine-protein kinase 32A (STK32A, Homo sapiens, UniProt Q8WU08)
# RPS6KB2: Ribosomal protein S6 kinase beta-2 (RPS6KB2, Homo sapiens, UniProt Q9UBS0)
# S1PR1: Sphingosine 1-phosphate receptor 1 (S1PR1, Homo sapiens, UniProt P21453)
SMILES,target,test,system,setting,endpoint,value
O=C(Nc1cccc(Nc2ncc(Br)c(NCCc3cnc[nH]3)n2)c1)N1CCCC1,STK17B,"enzyme activity, inhibitor, radiometric",,1 µM,remaining activity,1%
COc1cc2c(cc1OC)C(=O)N(Cc1ccc(F)nc1)C2,ache,"enzyme activity, inhibitor",,1 µM,inhibition,-1.57%
O=C(NCCCNc1nc(Nc2cccc(NC(=O)N3CCCC3)c2)ncc1C1CC1)C1CCC1,STK17B,"enzyme activity, inhibitor, radiometric",,1 µM,remaining activity,3%
COc1cc2c(cc1OC)C(=O)N(Cc1cccnc1)C2,ache,"enzyme activity, inhibitor",,1 µM,inhibition,0.13%
Cc1nn(CC(F)(F)F)cc1Nc1ncc(Br)c(NCc2ccc(S(N)(=O)=O)cc2)n1,STK17B,"enzyme activity, inhibitor, radiometric",,1 µM,remaining activity,47%
CC/C=C\C/C=C\C/C=C\C/C=C\C/C=C\C/C=C\CCC(=O)O,"Polyunsaturated fatty acid lipoxygenase ALOX15 (ALOX15, Homo sapiens, UniProt P16050)","enzyme activity, substrate, absorbance",,,Km,6.7 µM
COc1cc2c(cc1OC)C(=O)N(Cc1ccc(-c3cccs3)nc1)C2,ache,"enzyme activity, inhibitor",,1 µM,inhibition,-4.2%
Cc1nn(CC(F)(F)F)cc1Nc1ncc(C2CC2)c(NCCCNC(=O)C2CCC2)n1,STK17B,"enzyme activity, inhibitor, radiometric",,1 µM,remaining activity,13%
Cn1c2c(c3ccc(Cl)c(Cl)c31)C(C#N)C1(CCCC1)NC2=O (stereo not drawn),STK32A,"thermal stability, DSF",,10 µM,ΔTm,-0.2 °C
COC(=O)C(C)Oc1ccc2c(C)cc(=O)oc2c1 (stereo not drawn),"Aldehyde dehydrogenase 1A1 (ALDH1A1, Homo sapiens, UniProt P00352, N121S)","enzyme activity, inhibitor, absorbance",,10 µM,remaining activity,82.8%
NS(=O)(=O)c1ccc(CNc2nc(Nc3cccc(NC(=O)N4CCCC4)c3)ncc2C2CC2)cc1,STK17B,"enzyme activity, inhibitor, radiometric",,1 µM,remaining activity,77%
COc1cc2c(cc1OC)C(=O)N(Cc1nccc3ccccc13)C2,ache,"enzyme activity, inhibitor",,1 µM,inhibition,-0.79%
CCCOc1ccc(OC)c(F)c1C(=O)c1ccc(C(=O)N[C@@H]2CNC[C@H]2NC(=O)c2ccc3[nH]ncc3c2)cc1,"RAC-gamma serine/threonine-protein kinase (AKT3, Homo sapiens, UniProt Q9Y243)","enzyme activity, inhibitor",,0.1 µM,remaining activity,88%
O=C(NCCCNc1nc(Nc2cccc(CN3CCOCC3)c2)ncc1C1CC1)C1CCC1,STK17B,"enzyme activity, inhibitor, radiometric",,1 µM,remaining activity,7%
CC(C)(O)[C@H]1CC[C@H](Nc2ccc3ncc(-c4cccc(C(F)(F)F)c4)n3n2)CC1,RPS6KB2,"enzyme activity, inhibitor",,1 µM,remaining activity,82.3%
COc1cc2c(cc1OC)C(=O)N(CCc1c[nH]c3ccccc13)C2,ache,"enzyme activity, inhibitor",,1 µM,inhibition,-4.59%
NS(=O)(=O)c1ccc(CNc2nc(Nc3cccc(CN4CCOCC4)c3)ncc2C2CC2)cc1,STK17B,"enzyme activity, inhibitor, radiometric",,1 µM,remaining activity,84%
CC(C)(C)c1nc2c(s1)c1nc(N)ncc1c1ccc(NS(=O)(=O)c3c(F)cccc3F)c(F)c12,RPS6KB2,"enzyme activity, inhibitor, radiometric",,1 µM,remaining activity,90%
Cn1c2c(c3ccc(Cl)c(Cl)c31)C(C#N)C1(CCOCC1)NC2=O (stereo not drawn),STK32A,"thermal stability, DSF",,10 µM,ΔTm,-0.3 °C
COc1cc2c(cc1OC)C(=O)N(CC1CCN(Cc3ccsc3)CC1)C2,ache,"enzyme activity, inhibitor",,1 µM,inhibition,13.9%
CCc1cc(/C(C)=N/OCc2ccc(C3CCCCC3)c(C(F)(F)F)c2)ccc1CN1CC(C(=O)O)C1,S1PR1,"calcium signal, agonist, fluorescence",HUVEC,,Emax,85%
O[C@@H]1[C@H](O)CO[C@H]1n1cnc2c(NCc3cccc(Cl)c3)nc(Cl)nc21,"Adenosine receptor A1 (ADORA1, Homo sapiens, UniProt P30542)","ligand displacement, radioligand",,"10 µM, cell membranes",inhibition,36%
CCc1cc(-c2noc(-c3cc(OC)nc(C4CCCC4)c3)n2)cc(C)c1OC[C@@H](O)CO,S1PR1,"calcium signal, agonist, fluorescence",HUVEC,,Emax,37%
CN1CCc2cc(Nc3ncc(C4CC4)c(NCCCNC(=O)C4CCC4)n3)ccc2C1,STK17B,"enzyme activity, inhibitor, radiometric",,1 µM,remaining activity,4%
Cn1c2c(c3ccc(Cl)c(Cl)c31)C(C#N)C(C)(C)NC2=O (stereo not drawn),STK32A,"thermal stability, DSF",,10 µM,ΔTm,-0.1 °C
COc1cc2c(cc1OC)C(=O)N(Cc1cnc3c(c1)OCCN3C)C2,ache,"enzyme activity, inhibitor",,1 µM,inhibition,1.71%
CC(C)(C)c1nc(-c2cccc(NS(=O)(=O)c3c(F)cccc3F)c2F)c(-c2ccnc(N)n2)s1,"Mitogen-activated protein kinase kinase kinase 21 (MAP3K21, Homo sapiens, UniProt Q5TCX8)","enzyme activity, inhibitor, radiometric",,1 µM,remaining activity,92%
